Results on three compounds are retold here after PMC5421726 (Clinical and Translational Science, 2017).

The test system of data set [1] is HbA1c. The data set can be described thus: PK/PD model relating tPDE4i to HbA1c in db/db mice. It is filed as in vivo. Summed up:
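Once-daily dosing of db/db mice for 28 days: test compound at 1, 3 or 10 mg/kg/day, reference PDE4 inhibitor at 0.3, 1 or 3 mg/kg/day, its N-oxide metabolite at 3 mg/kg/day, vehicle 4% methocel. HbA1c read on days -1, 14 and 28. Emax model links HbA1c rise over time to individual tPDE4i. Fit by nonlinear mixed-effects modelling with FOCE-interaction; checked by visual predictive check (200 simulations).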

The test system of data set [2] is HbA1c. The following applies: clinical setting; cited from earlier work.
A further data set concerns PDE4. Description: Total PDE4 inhibition. Format: in vivo. The following applies: db/db mice, geometric mean; for Complete tPDE4i: roflumilast + roflumilast N-oxide.
Data set [3] is described as follows: Unbound fraction in mouse plasma in vitro. It is filed as in vitro ADME.
A further data set has as its system diabetic mouse model. Particulars: cited from earlier work.
Data set [4] is described as follows: Population pharmacokinetic analysis in db/db mice. It is filed as in vivo. Particulars: after roflumilast-N-oxide dosing.
The mark [5] stands for this setting: roflumilast N-oxide 3 mg/kg/day.

As to `O=C(Nc1c(Cl)c[n+]([O-])cc1Cl)c1ccc(OC(F)F)c(OCC2CC2)c1` [roflumilast(‐N‐oxide)], in the data set with HbA1c [1] (final PK/PD model estimate, 28 days), the “PDE50 (tPDE4i leading to half-maximum effect on HbA1c)” value is 27.1.

On to `O=C(Nc1c(Cl)cncc1Cl)c1ccc(OC(F)F)c(OCC2CC2)c1` [roflumilast], for which the HbA1c levels entry in the data set with HbA1c [2] is recorded as “significantly reduced”. Moreover, in the data set on PDE4 (roflumilast 0.3 mg/kg/day), the tPDE4irof was determined as 0.744, the tPDE4irofNO is on record as 0.731 and the “Complete tPDE4i” value worked out at 1.49. Moreover, in the data set on PDE4 (roflumilast 1 mg/kg/day), the tPDE4irof came out at 2.23 and the tPDE4irofNO amounted to 2.31. For the same compound, in the data set with PDE4 (roflumilast 3 mg/kg/day), the tPDE4irof is 6.56, the tPDE4irofNO stood at 7.18 and the “Complete tPDE4i” value is listed as 13.8. Further, the “Dose required to reach half-maximum effect on HbA1c” value in the data set with HbA1c [1] (calculated from PDE50) is on record as 5.9 mg/kg. This compound also returned an unbound share (fraction unbound) in data set [3] of 0.037. Moreover, in the data set on diabetic mouse model, the Antidiabetic efficacy entry is recorded as “significant antidiabetic efficacy”.

For `O=C(Nc1c(Cl)c[n+]([O-])cc1Cl)c1ccc(OC(F)F)c(OCC2CC2)c1` [roflumilast‐N‐oxide], in the data set on PDE4 (setting [5]), the tPDE4irof is listed as 0.375, the tPDE4irofNO was determined as 22.1 and the “Complete tPDE4i” value is 22.5. The “Exposure of roflumilast relative to roflumilast-N-oxide” value in data set [4] is reported as 2.6 % of roflumilast‐N‐oxide. In data set [4] (two-compartment model), the Apparent roflumilast clearance is 41.8 L/h and the “Apparent roflumilast-N-oxide clearance” value came to 1.09 L/h.

Usually fraction unbound stands for the share of the substance not bound to proteins or other matrix. A higher fraction unbound goes with much free substance.
